Laboratory results published in ChEMBL document CHEMBL1144923, “Restricted conformation analogues of an anthelmintic cyclodepsipeptide” (2003).

How the values were obtained:
Format in all cases: functional
[1] = system: Meriones unguiculatus; assay: Percent reduction of Haemonchus contortus in immunosuppressed jird (Meriones unguiculatus) when CDP administered 0.11 mg/jird orally
Procedure, shortened: (§1)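 Jirds were immunosuppressed via medicated food; 5 days later each got ~1000 exsheathed infective H. contortus larvae (pre-incubated 1 h in Earle's balanced salt solution) per os. The strain was maintained in sheep. Jirds were randomized by cage (3/group) on day 10 post-inoculation. Compound was suspended in 17% DMSO/83% carboxymethylcellulose and given orally in 0.2 mL, with vehicle-only controls. Worms were recovered after 5 h incubation at 37 °C, fixed in formaldehyde and counted under a dissecting microscope. Percent clearance = (mean control − mean treated)/mean control × 100.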

[2] = system: Meriones unguiculatus; assay: Percent reduction of Haemonchus contortus in immunosuppressed jird (Meriones unguiculatus) when CDP administered 0.33 mg/jird orally; procedure, shortened: as §1
[3] = system: Meriones unguiculatus; assay: Percent reduction of Haemonchus contortus in immunosuppressed jird (Meriones unguiculatus) when CDP administered 1 mg/jird orally; procedure, shortened: as §1
[4] = system: Meriones unguiculatus; assay: Percent reduction of Haemonchus contortus in immunosuppressed jird (Meriones unguiculatus) when CDP administered 3 mg/jird orally; procedure, shortened: as §1
[5] = system: Meriones unguiculatus; assay: Percent reduction of Haemonchus contortus in immunosuppressed jird (Meriones unguiculatus) when CDP administered 5.75 mg/jird orally; procedure, shortened: as §1
[6] = system: Meriones unguiculatus; assay: Percent reduction of Haemonchus contortus in immunosuppressed jird (Meriones unguiculatus) when CDP administered 2.75 mg/jird orally; procedure, shortened: as §1

Row | Structure (SMILES) | Reduction [1] | Reduction [2] | Reduction [3] | Reduction [4] | Reduction [5] | Reduction [6]
1 | CC(C)C[C@H]1C(=O)O[C@H](Cc2ccccc2)C(=O)N(C)[C@@H](CC(C)C)C(=O)O[C@H](C)C(=O)N(C)[C@@H](CC(C)C)C(=O)O[C@H](Cc2ccccc2)C(=O)N(C)[C@@H](CC(C)C)C(=O)O[C@H](C)C(=O)N1C | 100% |  |  |  |  | 
2 | CC(C)C[C@H]1C(=O)O[C@H](Cc2ccccc2)C(=O)N(C)[C@@H](CC(C)C)C(=O)OC2CCCN(C2=O)[C@@H](CC(C)C)C(=O)O[C@H](Cc2ccccc2)C(=O)N(C)[C@@H](CC(C)C)C(=O)O[C@H](C)C(=O)N1C (stereo partly specified) | 36% | 75% | 89% | 99% |  | 
3 | CC(C)C[C@H]1C(=O)O[C@H](Cc2ccccc2)C(=O)N(C)[C@@H](CC(C)C)C(=O)O[C@@H]2CCN(C2=O)[C@@H](CC(C)C)C(=O)O[C@H](Cc2ccccc2)C(=O)N(C)[C@@H](CC(C)C)C(=O)O[C@H](C)C(=O)N1C |  |  |  |  | 89% | 69%
4 | CC(C)C[C@H]1C(=O)O[C@H](Cc2ccccc2)C(=O)N(C)[C@@H](CC(C)C)C(=O)OC2CCCCN(C2=O)[C@@H](CC(C)C)C(=O)O[C@H](Cc2ccccc2)C(=O)N(C)[C@@H](CC(C)C)C(=O)O[C@H](C)C(=O)N1C (stereo partly specified) | 91% | 99% | 100% | 100% |  | 
